In ChEMBL document CHEMBL1124987, “7-Deaza-2-phenyladenines: structure-activity relationships of potent A1 selective adenosine receptor antagonists” (J Med Chem, 1990):
Active and inactive are the calls of the source. The rule behind the calls is not given here.

Experiments:
[1] = target: T1, Adenosine receptor A1 (Rattus norvegicus, UniProt P25099); assay: Binding affinity against Adenosine A1 receptor from rat brain membrane using [3H]R-PIA as radioligand
T1 sequence (P25099 whole entry): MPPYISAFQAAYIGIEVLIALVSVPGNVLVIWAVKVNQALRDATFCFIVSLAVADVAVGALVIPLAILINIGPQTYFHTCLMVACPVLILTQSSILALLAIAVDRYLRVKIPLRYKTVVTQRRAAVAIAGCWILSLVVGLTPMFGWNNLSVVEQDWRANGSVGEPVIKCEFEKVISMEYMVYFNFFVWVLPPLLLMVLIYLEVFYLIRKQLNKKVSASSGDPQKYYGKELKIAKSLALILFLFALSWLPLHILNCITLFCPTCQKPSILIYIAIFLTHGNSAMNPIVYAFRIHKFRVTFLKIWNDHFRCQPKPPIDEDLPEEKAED
How it was run: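 Rat cerebral cortical membranes; displacement of [3H]-(R)-PIA (Kd 1 nM) by a range of test concentrations. Nonspecific binding defined with 5 mM theophylline. Triplicate determinations in three separate experiments. IC50 converted to Ki via Cheng-Prusoff.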

[2] = target: Adenosine A2 receptor (Rattus norvegicus, UniProt P29276+P30543); assay: Binding affinity against Adenosine A2 receptor from rat striatal membrane using [3H]NECA as radioligand
[3] = target: T2, Adenosine receptor A1 (Rattus norvegicus) (UniProt P25099); assay: Reversal of adenylate cyclase inhibition via Adenosine A1 receptor by R-PIA in rat fat cells; type: functional, cell-based
T2 sequence (whole entry): T1 sequence (P25099 whole entry)
How it was run: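 Rat fat cell membranes; adenylate cyclase inhibited by R-PIA through A1 receptors, and antagonist reversal measured. K_B calculated with the Schild equation from the ratio of R-PIA IC50 values with and without antagonist.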

[4] = target: T3, Adenosine A2 receptor (Rattus norvegicus) (UniProt P29276+P30543); assay: Inhibition of adenylate cyclase activity via A2 receptors by NECA in rat PC12 cells; c = Noncompetitive inhibition; type: functional, cell-based; conditions: PC-12
How it was run: (§1)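 Membranes from rat pheochromocytoma PC12 cells; adenylate cyclase activated via A2 receptors by NECA, measured with a range of antagonist concentrations. K_B from the Schild equation using the ratio of NECA EC50 values with and without antagonist. Means ± SEM of three separate experiments in triplicate.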

[5] = target: T3, Adenosine A2 receptor (Rattus norvegicus); assay: Inhibition of adenylate cyclase stimulation via Adenosine A2 receptor by NECA in rat striatal membrane; b= No effect; type: functional
How it was run: (§2)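 Rat striatal membranes; adenylate cyclase stimulated by NECA through A2 receptors, with antagonist present or absent. K_B derived by Schild equation from the NECA EC50 ratio with versus without antagonist.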

[6] = target: T3, Adenosine A2 receptor (Rattus norvegicus); assay: Inhibition of adenylate cyclase stimulation via Adenosine A2 receptor by NECA in rat pheochromocytoma PC12 cells; type: functional, cell-based; conditions: PC-12; how it was run: as §1
[7] = target: T3, Adenosine A2 receptor (Rattus norvegicus); assay: Inhibition of adenylate cyclase stimulation via Adenosine A2 receptor by NECA in rat striatal membrane; type: functional, cell membranes; conditions: Striatum; how it was run: as §2

**Q.** With `Cc1c(C)n(-c2ccccc2)c2nc(-c3ccc(Cl)cc3)nc(N)c12` as the molecule, how does the Ki [1] read?
**A.** The Ki was 0.122 µM.

**Q.** What about the Ki [2] of the same molecule?
**A.** Its Ki is greater than 250 µM.

**Q.** What about the Kb [3] of the same molecule?
**A.** Its Kb is 0.057 µM.

**Q.** And the Kb [4]?
**A.** Its Kb is “Non-competitive inhibition”.

**Q.** And the Kb [5]?
**A.** Its Kb is “inactive”.

**Q.** Which Ki [1] does the source give for `Sc1nc(S)c2c3c(n(-c4ccccc4)c2n1)CCCC3` here?
**A.** Its Ki is 84.8 µM.

**Q.** What about the Ki [2] of the same molecule?
**A.** Its Ki is greater than 250 µM.

**Q.** For `Oc1ncnc2c1c1ccccc1n2-c1ccccc1`, which Ki [2] is on record?
**A.** The Ki was 1.44 µM.

**Q.** What about the Kb [3] of the same molecule?
**A.** The Kb was 1.4 µM.

**Q.** And the Kb [6]?
**A.** Its Kb is 0.22 µM.

**Q.** For `Nc1ncnc2c1c(C(=O)O)c(C(=O)O)n2-c1ccccc1`, which Ki [1] is on record?
**A.** Its Ki is 67 µM.

**Q.** With `Cc1nc(N)c2c(C)c(C)n(-c3ccccc3)c2n1` as the molecule, how does the Ki [1] read?
**A.** Its Ki is 30.4 µM.

**Q.** And the Ki [2]?
**A.** The Ki was 203 µM.

**Q.** How did the Ki [1] turn out when `Nc1ncnc2c1c(C=O)c(C=O)n2-c1ccccc1` was run?
**A.** The Ki was 50.1 µM.

**Q.** What about the Ki [2] of the same molecule?
**A.** Its Ki is 76.3 µM.

**Q.** For `Cc1c(C)n(Cc2ccc(Br)cc2)c2ncnc(N)c12`, which Ki [1] is on record?
**A.** Its Ki is greater than 100 µM.

**Q.** What about the Ki [2] of the same molecule?
**A.** Its Ki is 154.9 µM.

**Q.** For `Cc1c(C)n(-c2ccccc2)c2nc(-c3ccccc3)nc(N)c12`, which Ki [1] is on record?
**A.** The Ki was 0.036 µM.

**Q.** And the Ki [2]?
**A.** The Ki was 0.024 µM.

**Q.** What does the source list for `Clc1ncnc2c1c1ccccc1n2-c1ccccc1`?
**A.** Ki [1]: 2.42 µM; Ki [2]: 4.06 µM

**Q.** How did the Ki [2] turn out when `Oc1ncnc2c1c1c(n2-c2ccccc2)CCCC1` was run?
**A.** The Ki was 1.35 µM.

**Q.** What about the Kb [6] of the same molecule?
**A.** Its Kb is 0.87 µM.

**Q.** And the Kb [7]?
**A.** The Kb was 1.76 µM.

**Q.** Which results are given for `Cc1c(C)n(-c2ccccc2)c2nc(-c3ccccc3Cl)nc(N)c12`?
**A.** Ki [1]: 0.99 µM; Ki [2]: 40.7 µM

**Q.** For `Cc1[nH]c2nc(-c3ccccc3)nc(N)c2c1C`, which Ki [1] is on record?
**A.** Its Ki is 1.49 µM.

**Q.** What about the Ki [2] of the same molecule?
**A.** Its Ki is 21.3 µM.

**Q.** And the Kb [3]?
**A.** Its Kb is 0.8 µM.

**Q.** And the Kb [6]?
**A.** Its Kb is 5.5 µM.

**Q.** How did the Ki [1] turn out when `CS(=O)(=O)c1nc(S(C)(=O)=O)c2c3c(n(-c4ccccc4)c2n1)CCCC3` was run?
**A.** Its Ki is 16.9 µM.

**Q.** And the Ki [2]?
**A.** Its Ki is 157 µM.

**Q.** How did the Ki [1] turn out when `Cc1c(C)n([C@H]2C[C@H](O)[C@@H](CO)O2)c2ncnc(N)c12` was run?
**A.** Its Ki is greater than 250 µM.

**Q.** And the Ki [2]?
**A.** Its Ki is greater than 250 µM.

**Q.** Which results are given for `Cc1c(C)n([C@@H](C)c2ccccc2)c2nc(-c3ccccc3)nc(N)c12`?
**A.** Ki [1]: 0.165 µM; Ki [2]: 80.8 µM

**Q.** How did the Ki [1] turn out when `Cc1nc(N)c2c(C)c(C)[nH]c2n1` was run?
**A.** Its Ki is 88 µM.

**Q.** And the Ki [2]?
**A.** The Ki was greater than 250 µM.

**Q.** For `O=c1[nH]cnc2c1c1c(n2-c2ccccc2)CCCC1`, which Ki [1] is on record?
**A.** Its Ki is 2.07 µM.

**Q.** For `Cc1[nH]c2nc(-c3cccc(Cl)c3)nc(N)c2c1C`, which Ki [1] is on record?
**A.** Its Ki is 0.73 µM.

**Q.** What about the Ki [2] of the same molecule?
**A.** Its Ki is 20.8 µM.

**Q.** For `Nc1ncnc2c1c1c(n2-c2ccccc2)CCCC1`, which Ki [1] is on record?
**A.** The Ki was 3.24 µM.

**Q.** And the Ki [2]?
**A.** The Ki was 10.9 µM.

**Q.** What about the Kb [6] of the same molecule?
**A.** Its Kb is 7.5 µM.

**Q.** What about the Kb [7] of the same molecule?
**A.** Its Kb is 31.6 µM.

**Q.** Which Ki [1] does the source give for `NNc1ncnc2c1c1ccccc1n2-c1ccccc1` here?
**A.** Its Ki is 8.42 µM.

**Q.** And the Ki [2]?
**A.** The Ki was 7.71 µM.

**Q.** What does the source list for `CSc1nc(SC)c2c3c(n(-c4ccccc4)c2n1)CCCC3`?
**A.** Ki [1]: 97.8 µM; Ki [2]: > 250 µM

**Q.** With `C=CCn1c(C)c(C)c2c(N)ncnc21` as the molecule, how does the Ki [1] read?
**A.** Its Ki is 49 µM.

**Q.** What about the Ki [2] of the same molecule?
**A.** The Ki was 83 µM.

**Q.** What about the Kb [6] of the same molecule?
**A.** Its Kb is 40 µM.

**Q.** How did the Ki [1] turn out when `Cc1[nH]c2ncnc(N)c2c1C` was run?
**A.** Its Ki is 55 µM.

**Q.** What about the Ki [2] of the same molecule?
**A.** Its Ki is 208 µM.

**Q.** Which Ki [1] does the source give for `Cc1c(C)n(C(C)c2ccccc2)c2nc(-c3ccccc3Cl)nc(N)c12` (centres undefined) here?
**A.** The Ki was 0.052 µM.

**Q.** What about the Ki [2] of the same molecule?
**A.** Its Ki is 28.1 µM.

**Q.** How did the Ki [1] turn out when `O=c1[nH]cnc2c1c1ccccc1n2-c1ccccc1` was run?
**A.** The Ki was 0.88 µM.

**Q.** `Cc1c(C)n([C@H](C)c2ccccc2)c2nc(-c3ccccc3)nc(N)c12` was tested. Which Ki [1] did it give?
**A.** Its Ki is 0.0047 µM.

**Q.** What about the Ki [2] of the same molecule?
**A.** Its Ki is 3.71 µM.

**Q.** What about the Kb [3] of the same molecule?
**A.** Its Kb is 0.0038 µM.

**Q.** And the Kb [6]?
**A.** The Kb was 3.06 µM.

**Q.** Which results are given for `Nc1ncnc2c1c1ccccc1n2-c1ccccc1`?
**A.** Ki [1]: 1.95 µM; Ki [2]: 5.98 µM; Kb [3]: 3.3 µM; Kb [6]: 1.73 µM; Kb [7]: 14 µM

**Q.** With `CCCCCCn1c(C)c(C)c2c(N)ncnc21` as the molecule, how does the Ki [1] read?
**A.** The Ki was 60 µM.

**Q.** And the Ki [2]?
**A.** The Ki was 263 µM.

**Q.** What about the Kb [6] of the same molecule?
**A.** Its Kb is 42 µM.

**Q.** Which results are given for `Cc1[nH]c2nc(-c3ccccc3Cl)nc(N)c2c1C`?
**A.** Ki [1]: 5.17 µM; Ki [2]: 85.6 µM

**Q.** Which Ki [1] does the source give for `Cc1[nH]c2nc(-c3ccc(Cl)cc3)nc(N)c2c1C` here?
**A.** The Ki was 1.24 µM.

**Q.** What about the Ki [2] of the same molecule?
**A.** The Ki was 35.6 µM.

**Q.** Which Ki [1] does the source give for `Cc1c(C)n(-c2ccccc2)c2ncnc(N)c12` here?
**A.** The Ki was 18 µM.

**Q.** What about the Ki [2] of the same molecule?
**A.** The Ki was 123 µM.

**Q.** What about the Kb [3] of the same molecule?
**A.** The Kb was 22 µM.

**Q.** And the Kb [6]?
**A.** Its Kb is 62 µM.

**Q.** Which Ki [1] does the source give for `Cc1[nH]c2ncnc(O)c2c1C` here?
**A.** Its Ki is 58 µM.

**Q.** What about the Ki [2] of the same molecule?
**A.** Its Ki is 176 µM.

**Q.** And the Kb [6]?
**A.** The Kb was 33 µM.

**Q.** Which Ki [1] does the source give for `Cc1c(C)n(C(C)c2ccccc2)c2nc(-c3cccc(Cl)c3)nc(N)c12` (centres undefined) here?
**A.** The Ki was 0.028 µM.

**Q.** And the Ki [2]?
**A.** The Ki was 59.9 µM.

**Q.** With `Nc1ncnc2c1ccn2-c1ccccc1` as the molecule, how does the Ki [1] read?
**A.** The Ki was 3.1 µM.

**Q.** What about the Ki [2] of the same molecule?
**A.** Its Ki is 25 µM.

**Q.** What about the Kb [3] of the same molecule?
**A.** Its Kb is 4.6 µM.

**Q.** And the Kb [6]?
**A.** Its Kb is 17 µM.

**Q.** Which Ki [1] does the source give for `c1ccc(-n2c3ccccc3c3c(NC4CCCCC4)ncnc32)cc1` here?
**A.** Its Ki is 1.96 µM.

**Q.** And the Ki [2]?
**A.** The Ki was 133 µM.

**Q.** How did the Ki [1] turn out when `COc1cccc(-n2c(C)c(C)c3c(N)ncnc32)c1OC` was run?
**A.** The Ki was 54.3 µM.
